According to PubChem BioAssay:
Calls of active or inactive are those of the source.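 Rule for the calls: active = calcium signal ratio cut to more than 3 SD under the fully stimulated control mean yet still positive, in both repeats and the primary screen; inactive = the rest.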

biological target: Short transient receptor potential channel 4 (Mus musculus) (UniProt Q9QUQ5); test: inhibitors of mouse TRPC4 channel, confirmation, cell-based, second round, Fluo4, HEK293 TRPC4beta/mu-opioid, 1 µM (AID 2637); settings: Fluo4 calcium flux, DAMGO, at 1 µM
Sequence (Q9QUQ5 whole entry, looked up): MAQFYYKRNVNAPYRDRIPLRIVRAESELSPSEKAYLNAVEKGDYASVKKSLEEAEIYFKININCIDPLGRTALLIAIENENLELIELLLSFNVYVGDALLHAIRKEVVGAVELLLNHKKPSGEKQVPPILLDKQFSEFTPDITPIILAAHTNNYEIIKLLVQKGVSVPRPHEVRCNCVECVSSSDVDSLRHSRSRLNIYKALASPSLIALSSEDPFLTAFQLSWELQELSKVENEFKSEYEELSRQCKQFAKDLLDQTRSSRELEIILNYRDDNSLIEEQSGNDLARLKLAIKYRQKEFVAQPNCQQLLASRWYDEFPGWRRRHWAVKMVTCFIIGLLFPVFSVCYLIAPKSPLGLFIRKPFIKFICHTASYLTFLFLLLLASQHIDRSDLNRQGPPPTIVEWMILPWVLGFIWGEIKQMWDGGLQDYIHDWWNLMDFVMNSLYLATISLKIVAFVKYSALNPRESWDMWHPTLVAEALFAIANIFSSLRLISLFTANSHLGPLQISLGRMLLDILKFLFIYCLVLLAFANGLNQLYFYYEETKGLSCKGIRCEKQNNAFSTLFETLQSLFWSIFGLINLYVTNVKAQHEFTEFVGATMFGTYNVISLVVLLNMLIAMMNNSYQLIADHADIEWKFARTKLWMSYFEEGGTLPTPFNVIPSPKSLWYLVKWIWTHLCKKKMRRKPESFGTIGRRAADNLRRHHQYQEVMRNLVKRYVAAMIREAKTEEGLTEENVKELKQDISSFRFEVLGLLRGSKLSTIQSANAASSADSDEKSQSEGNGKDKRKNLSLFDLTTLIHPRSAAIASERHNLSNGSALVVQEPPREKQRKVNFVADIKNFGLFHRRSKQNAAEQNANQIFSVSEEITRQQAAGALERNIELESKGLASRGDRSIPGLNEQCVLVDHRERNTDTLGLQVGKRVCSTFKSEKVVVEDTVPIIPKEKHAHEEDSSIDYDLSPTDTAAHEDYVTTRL
Method in brief: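 test system = HEK293 stable line co-expressing TRPC4beta and mu-opioid receptor | schedule = dye loading 45 min room temperature, compound pre-incubation 110 s | controls = DAMGO ECmax control wells and wells without test compound | reagent = DAMGO, submaximal then ECmax | signal = kinetic Fluo4 Ca2+ fluorescence reading | replication = duplicates | compound = 1 µM single point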

outcome, inactive:
CCCCC(=O)NNC(=S)NC(=O)c1ccc(C)cc1
COc1cc(/C=C/C(=O)c2ccc3c(c2)OCO3)cc(Cl)c1O
CN(C)C(CNC(=O)C1CC(=O)N(Cc2ccccc2)C1)c1ccccc1 (stereo unspecified)
Cc1ccccc1OCC(=O)NNC(=S)NC(=O)c1ccco1
O=C(CCc1ccccc1)NNC(=S)NC(=O)c1ccc(Cl)cc1
CN(CCOc1ccc(Cl)cc1)CC(O)c1ccccc1 (stereo unspecified)
Cc1onc(-c2ccccc2)c1C(=O)NC(=S)NNC(=O)c1ccco1
CC(NCCC1(Cc2ccccc2Cl)CCOC(C)(C)C1)c1cccs1 (stereo unspecified)
CN(C)C(CNC(=S)Nc1ccc(F)cc1)c1cccnc1 (stereo unspecified)
O=C(COc1ccccc1)NNC(=S)NC(=O)c1ccc(Cl)cc1Cl
CCN1CCN(c2c(S(=O)(=O)c3ccc(C)c(C)c3)cnc3ccc(F)cc23)CC1
COc1ccc(C(CNC(=O)c2cccc(NS(=O)(=O)c3ccc(C)c(F)c3)c2)N(C)C)cc1 (stereo unspecified)
CCOC(=O)C1(CCOc2ccccc2)CCN(Cc2cnc(C)s2)CC1
COc1ccc(/C=C/CN2CCCC(C(=O)c3ccc(OC)c(F)c3)C2)cc1 (stereo unspecified)
O=S(=O)(c1ccc(Cl)cc1)N1CCN2CCCC2C1 (stereo unspecified)
OC(CNC1CCCc2ccccc21)COc1ccc2ccccc2c1 (stereo unspecified)
Cc1ccc2[nH]c3c(=O)n(CCc4cnc[nH]4)cnc3c2c1
Cc1ccn2cc(CCNC(=O)C3CC=CCC3C(=O)O)nc2c1 (stereo unspecified)
CCOC(=O)C1(CCOc2ccccc2)CCN(Cc2ccc(OC)c(O)c2)CC1
Cc1cc(OCCCn2ccnc2)cc(C)c1Cl
CCn1cc(CN2CCCC(C(=O)Nc3ccc(-c4nc5ccccc5[nH]4)cc3)C2)c(C)n1 (stereo unspecified)
